Laboratory results taken from ChEMBL document CHEMBL3091377, “Small molecule fusion inhibitors: design, synthesis and biological evaluation of (Z)-3-(5-(3-benzyl-4-oxo-2-thioxothiazolidinylidene)methyl)-N-(3-carboxy-4-hydroxy)phenyl-2,5-dimethylpyrroles and related derivatives targeting HIV-1 gp41” (Bioorg Med Chem, 2013).
pEC50, pIC50: −log10 of the molar value. The source made the active and inactive calls. The rule behind the calls is not given here.

Assays:
[1] = test system: Human immunodeficiency virus 1; assay: Antiviral activity against HIV1 3B infected in human MT2 cells assessed as inhibition of p24 antigen production after 4 days by ELISA; format: functional, organism-based; settings: Human immunodeficiency virus 1, 3B, MT2, 96 h
How it was run: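 MT-2 cells (1 × 10^4) infected with HIV-1 IIIB at 100 TCID50 in RPMI 1640 with 10% serum (printed "PBS"), compound at graded concentrations overnight. Supernatant then replaced with compound-free medium. Day 4: supernatant lysed in equal volume 5% Triton X-100, p24 quantified by sandwich ELISA against recombinant p24 standard curve. Triplicate; EC50 from percent inhibition.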

[2] = Cytotoxicity against human MT2 cells after 4 days by XTT assay; format: cell-based
How it was run: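 XTT assay on MT-2 cells (5 × 10^5/mL mixed with equal volume of compound at graded concentrations). Incubated 4 days, then XTT (1 mg/mL) containing 0.02 µM phenazine methosulphate added. A450 read after 4 h; CC50 calculated as concentration giving 50% cytotoxicity.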

[3] = test system: Human immunodeficiency virus 1; assay: Antiviral activity against enfuvirtide-resistant HIV-1 NL4-3 harboring gp41 (36G)V38A mutation infected in human MT2 cells assessed as inhibition of p24 antigen production after 4 days by ELISA; format: functional, organism-based
How it was run: (§1)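 1 × 10^4 MT-2 cells infected with virus (100 TCID50) in RPMI 1640 with 10% serum, with or without compound at graded concentrations, overnight. Supernatant then replaced with compound-free medium. Day 4 supernatant lysed with 5% Triton X-100. p24 quantified by HIVIG-capture sandwich ELISA with recombinant p24 standard curve, A450. IC50 by CalcuSyn, triplicate, mean ± SD.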

[4] = Selectivity index, ratio of CC50 for human MT2 cells to EC50 for HIV1 3B; format: toxicity, cell-based; settings: read-out: Ratio CC50/EC50
How it was run: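 Selectivity index calculated as CC50 (XTT, MT-2 cells, 4 days) divided by EC50 (p24 inhibition in HIV-1 IIIB-infected MT-2 cells).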

[5] = test system: Human immunodeficiency virus 1; assay: Antiviral activity against enfuvirtide-resistant HIV-1 NL4-3 harboring gp41 (36G)N42T/N43K mutation infected in human MT2 cells assessed as inhibition of p24 antigen production after 4 days by ELISA; format: functional, organism-based; how it was run: as §1
[6] = test system: Human immunodeficiency virus 1; assay: Antiviral activity against enfuvirtide-resistant HIV-1 NL4-3 harboring gp41 (36G)V38A/N42D mutation infected in human MT2 cells assessed as inhibition of p24 antigen production after 4 days by ELISA; format: functional, organism-based; how it was run: as §1
[7] = test system: Human immunodeficiency virus 1; assay: Antiviral activity against enfuvirtide-resistant HIV-1 NL4-3 harboring gp41 (36G)V38E/N42S mutation infected in human MT2 cells assessed as inhibition of p24 antigen production after 4 days by ELISA; format: functional, organism-based; how it was run: as §1
[8] = test system: Human immunodeficiency virus 1; assay: Antiviral activity against enfuvirtide-resistant HIV-1 NL4-3 harboring gp41 (36G)V38A/N42T mutation infected in human MT2 cells assessed as inhibition of p24 antigen production after 4 days by ELISA; format: functional, organism-based; how it was run: as §1
[9] = test system: Human immunodeficiency virus 1; assay: Antiviral activity against enfuvirtide-sensitive HIV-1 NL4-3 harboring gp41 (36G)N42S mutation infected in human MT2 cells assessed as inhibition of p24 antigen production after 4 days by ELISA; format: functional, organism-based; how it was run: as §1
[10] = (§2) Inhibition of HIV-1 gp41-mediated 6-helix bundle formation after 30 mins by sandwich ELISA; design: species or system Human immunodeficiency virus 1
How it was run: (§3)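 Peptide N36 (2 µM) preincubated with compound at graded concentrations, 37 °C, 30 min. C34 (2 µM) then added and incubated a further 30 min at 37 °C. Mixture captured on wells coated with rabbit IgG against gp41 six-helix bundle (10 µg/mL); A450 read. Percent inhibition versus no-compound control; IC50 calculated; triplicate.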

[11] = test system: Human immunodeficiency virus 1; assay: Ratio of IC50 for enfuvirtide-resistant HIV-1 NL4-3 harboring gp41 (36G)V38A/N42T mutation to IC50 for enfuvirtide-sensitive HIV-1 NL4-3 harboring gp41 (36G)N42S mutation; format: functional
How it was run: (§4)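 MT-2 cells (1 × 10^4) were infected overnight in RPMI 1640 with 100 TCID50 of the NL4-3 (36G) N42S or mutant strain, with graded compound. Medium was then replaced without compound. On day 4, supernatant was lysed in 5% Triton X-100 and p24 measured by HIVIG-capture ELISA (A450, recombinant p24 standard). IC50 was taken from triplicates, and the ratio was mutant IC50 over N42S IC50.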

[12] = test system: Human immunodeficiency virus 1; assay: Ratio of IC50 for enfuvirtide-resistant HIV-1 NL4-3 harboring gp41 (36G)V38E/N42S mutation to IC50 for enfuvirtide-sensitive HIV-1 NL4-3 harboring gp41 (36G)N42S mutation; format: functional; how it was run: as §4
[13] = test system: Human immunodeficiency virus 1; assay: Ratio of IC50 for enfuvirtide-resistant HIV-1 NL4-3 harboring gp41 (36G)V38A mutation to IC50 for enfuvirtide-sensitive HIV-1 NL4-3 harboring gp41 (36G)N42S mutation; format: functional; how it was run: as §4
[14] = test system: Human immunodeficiency virus 1; assay: Ratio of IC50 for enfuvirtide-resistant HIV-1 NL4-3 harboring gp41 (36G)N42T/N43K mutation to IC50 for enfuvirtide-sensitive HIV-1 NL4-3 harboring gp41 (36G)N42S mutation; format: functional; how it was run: as §4
[15] = test system: Human immunodeficiency virus 1; assay: Ratio of IC50 for enfuvirtide-resistant HIV-1 NL4-3 harboring gp41 (36G)V38A/N42D mutation to IC50 for enfuvirtide-sensitive HIV-1 NL4-3 harboring gp41 (36G)N42S mutation; format: functional; how it was run: as §4
[16] = test system: Human immunodeficiency virus 1; assay: as §2; how it was run: as §3

| Molecule | pEC50 [1] | pIC50 [10] | CC50 at 96 h [2] [µM] | selectivity ratio [4] | also measured |
| --- | --- | --- | --- | --- | --- |
| COC(=O)c1ccc(CN2C(=O)/C(=C/c3cc(C)n(-c4ccc(O)c(C(=O)O)c4)c3C)SC2=S)cc1 | 5.82 | 5.74 | 36.9 | 24.6 | pIC50 [3]: 5.31; pIC50 [5]: 5.64; pIC50 [6]: 5.66; pIC50 [7]: 5.56; pIC50 [8]: 5.78; pIC50 [9]: 5.70 |
| Cc1cc(/C=C2\SC(=S)N(Cc3ccc(C(C)(C)C)cc3)C2=O)c(C)n1-c1ccc(O)c(C(=O)O)c1 | 6.05 | 5.59 | 55.2 | 61.3 | pIC50 [3]: 5.37; pIC50 [5]: 5.71; pIC50 [6]: 5.69; pIC50 [7]: 5.57; pIC50 [8]: 5.75; pIC50 [9]: 6.33 |
| Cc1cc(/C=C2\SC(=S)N(Cc3ccccc3)C2=O)c(C)n1-c1ccc(Cl)c(C(=O)O)c1 | 4.72 | 4.46 | 68.3 | 3.6 | – |
| Cc1cc(/C=C2\SC(=S)N(Cc3ccccc3)C2=O)c(C)n1-c1cccc(C(=O)O)c1 | 4.82 | 4.34 | 83.4 | 5.5 | – |
| enfuvirtide | – | – | – | – | Ratio IC50 [11]: >20; Ratio IC50 [12]: >20; pIC50 [3]: < 5.70; Ratio IC50 [13]: >20; Ratio IC50 [14]: >20; Ratio IC50 [15]: >20; pIC50 [5]: < 5.70; pIC50 [6]: 5.81; pIC50 [7]: < 5.70; pIC50 [8]: 5.78; pIC50 [9]: 7.11 |
| Cc1ccc(C)n1-c1ccc(O)c(C(=O)O)c1 | 6.15 | 4.43 | – | 191 | – |
| COC(=O)c1cccc(CN2C(=O)/C(=C/c3cc(C)n(-c4ccc(O)c(C(=O)O)c4)c3C)SC2=S)c1 | 6.52 | 5.74 | 38.5 | 128 | pIC50 [3]: 5.76; pIC50 [5]: 5.70; pIC50 [6]: 6.14; pIC50 [7]: 5.47; pIC50 [8]: 5.55; pIC50 [9]: 5.65 |
| Cc1cc(/C=C2\SC(=S)N(Cc3ccc(C(F)(F)F)cc3)C2=O)c(C)n1-c1ccc(O)c(C(=O)O)c1 | 4.76 | 4.73 | 45.9 | 2.7 | – |

Now from value to molecule, other results behind:

| pEC50 [1] | pIC50 [10] | Molecule | CC50 at 96 h [2] [µM] | selectivity ratio [4] | also measured |
| --- | --- | --- | --- | --- | --- |
| 5.41 | 5.04 | Cc1cc(/C=C2\SC(=S)N(Cc3cccc(C(F)(F)F)c3)C2=O)c(C)n1-c1ccc(O)c(C(=O)O)c1 | 26.3 | 6.7 | – |
| 4.37 | 4.99 | Cc1cc(/C=C2\SC(=S)N(Cc3ccc(Br)cc3)C2=O)c(C)n1-c1ccc(O)c(C(=O)O)c1 | 94.4 | 2.2 | – |
| 4.54 | 4.65 | Cc1cc(/C=C2\SC(=S)N(Cc3ccccc3C(F)(F)F)C2=O)c(C)n1-c1ccc(O)c(C(=O)O)c1 | 28.8 | 1 | – |
| 5.15 | 4.17 | Cc1cc(/C=C2\SC(=S)N(Cc3ccc(C(=O)O)cc3)C2=O)c(C)n1-c1ccc(O)c(C(=O)O)c1 | 105 | 14.7 | – |
| 4.39 | – | Cc1cc(/C=C2\SC(=S)N(Cc3ccccc3Br)C2=O)c(C)n1-c1ccc(O)c(C(=O)O)c1 | 25.7 | 0.6 | – |
| 4.49 | 5.11 | Cc1cc(/C=C2\SC(=S)N(Cc3cccc(Br)c3)C2=O)c(C)n1-c1ccc(O)c(C(=O)O)c1 | 48.2 | 1.5 | – |
| 5.49 | 4.92 | Cc1cc(/C=C2\SC(=S)N(Cc3ccccc3)C2=O)c(C)n1-c1ccc(O)c(C(=O)O)c1 | 159 | 50.2 | – |
| 4.92 | 4.68 | Cc1cc(/C=C2\SC(=S)N(Cc3cccc(C(=O)O)c3)C2=O)c(C)n1-c1ccc(O)c(C(=O)O)c1 | > 100 | > 8.3 | – |
| 5.21 | 4.90 | Cc1cc(/C=C2\SC(=S)N(CCc3ccccc3)C2=O)c(C)n1-c1ccc(O)c(C(=O)O)c1 | 26 | 4.2 | – |
| 4.45 | – | Cc1cc(/C=C2\SC(=S)N(c3ccccc3)C2=O)c(C)n1-c1ccc(O)c(C(=O)O)c1 | > 100 | > 2.8 | inhibition [16]: inactive |
| 4.70 | 6.05 | COc1ccc(CN2C(=O)/C(=C/c3cc(C)n(-c4ccc(O)c(C(=O)O)c4)c3C)SC2=S)cc1 | 75.3 | 3.8 | – |
| 4.63 | 5.68 | COc1cccc(CN2C(=O)/C(=C/c3cc(C)n(-c4ccc(O)c(C(=O)O)c4)c3C)SC2=S)c1 | 102 | 4.4 | – |
